Results taken from ChEMBL document CHEMBL4190288, “Bioactive Azaphilone Derivatives from the Fungus Talaromyces aculeatus” (J Nat Prod, 2017).
Converted amounts (≈) assume the structure as drawn. The source made the active and inactive calls. The rule behind the calls is not given here.

Key:
HL-60 = experiment: Cytotoxicity against human HL60 cells by MTT assay; assay type: functional, cell-based
Procedure, shortened: (§1)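 Cytotoxicity tested on human HL-60, HeLa, A549 and K562 cell lines by a previously referenced method. Adriamycin was the positive control.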

Vibrio anguillarum = experiment: Antibacterial activity against Vibrio anguillarum after 18 hrs by broth dilution method; assay type: functional
Procedure, shortened: (§2)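 Conventional broth dilution MIC assay run on a panel of Gram-positive strains (Micrococcus lysodeikticus, Bacillus cereus, Bacillus megaterium) and Gram-negative strains (Proteus vulgaris, Vibrio anguillarum, Vibrio parahaemolyticus). Ciprofloxacin served as the positive control.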

K562 = experiment: Cytotoxicity against human K562 cells by MTT assay; assay type: functional, cell-based; procedure, shortened: as §1
HeLa = experiment: Cytotoxicity against human HeLa cells by SRB assay; assay type: functional, cell-based; procedure, shortened: as §1
A549 = experiment: Cytotoxicity against human A549 cells by SRB assay; assay type: functional, cell-based; procedure, shortened: as §1
Alpha glucosidase = Alpha glucosidase (Homo sapiens, UniProt O43451+P10253+P14410+Q2M2H8); experiment: Inhibition of alpha-glucosidase (unknown origin) using p-nitrophenyl glycoside as substrate treated 20 mins post substrate addition measured for 1 min by spectrophotometric analysis; assay type: protein assay
Procedure, shortened: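 In vitro α-glucosidase inhibition measured by a previously referenced procedure.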

Bacillus cereus = experiment: Antibacterial activity against Bacillus cereus after 18 hrs by broth dilution method
Priestia megaterium = experiment: Antibacterial activity against Bacillus megaterium after 18 hrs by broth dilution method
Proteus vulgaris = experiment: Antibacterial activity against Proteus vulgaris after 18 hrs by broth dilution method
Vibrio parahaemolyticus = experiment: Antibacterial activity against Vibrio parahaemolyticus after 18 hrs by broth dilution method; assay type: functional; procedure, shortened: as §2
Micrococcus luteus = experiment: Antibacterial activity against Micrococcus lysodeikticus after 18 hrs by broth dilution method

MIC (Vibrio anguillarum)	IC50 (Alpha glucosidase)	MIC (Bacillus cereus)	MIC (Priestia megaterium)	MIC (Proteus vulgaris)	MIC (Micrococcus luteus)	SMILES	Activity (HL-60)	Activity (K562)	Activity (HeLa)	Activity (A549)	MIC (Vibrio parahaemolyticus)
> 8.28 µg/mL	> 200 µM	–	–	–	–	Cc1cc(O)cc(O)c1C(=O)O[C@H]1[C@@H]2COC(/C=C/CO)=CC2=CC(=O)[C@@]1(C)O [PINOPHILIN B]	inactive	inactive	inactive	inactive	–
> 8.28 µg/mL	> 200 µM	–	–	–	–	Cc1cc(O)cc(O)c1C(=O)O[C@H]1C2=COC(/C=C/CO)=CC2=CC(=O)[C@@]1(C)O	inactive	inactive	inactive	inactive	–
0.199 to 0.52 µg/mL (≈ 0.601 to 1.57 µM)	–	0.43 µg/mL (≈ 1.3 µM)	1.66 µg/mL (≈ 4.99 µM)	0.199 µg/mL (≈ 0.601 µM)	0.099 µg/mL (≈ 0.299 µM)	O=C(O)c1cn(C2CC2)c2cc(N3CCNCC3)c(F)cc2c1=O [CIPROFLOXACIN]	–	–	–	–	0.43 µg/mL (≈ 1.3 µM)
> 8.28 µg/mL	> 200 µM	–	–	–	–	COC(=O)C1=CC2=CC(=O)[C@@](C)(O)[C@@H](OC(=O)c3c(C)cc(O)cc3O)[C@@H]2CO1	inactive	inactive	inactive	inactive	–
–	> 200 µM	–	–	–	–	Cc1cc(O)cc(O)c1C(=O)O[C@]1(C)C(=O)C=C2C=C(/C=C/CO)OC=C2C1=O	inactive	inactive	inactive	inactive	–
> 8.28 µg/mL	> 200 µM	–	–	–	–	COC(=O)CCC1=CC2=CC(=O)[C@@](C)(O)[C@@H](OC(=O)c3c(C)cc(O)cc3O)[C@@H]2CO1	inactive	inactive	inactive	inactive	–
> 8.28 µg/mL	> 200 µM	–	–	–	–	COC(OC)C1=CC2=CC(=O)[C@@](C)(O)[C@@H](OC(=O)c3c(C)cc(O)cc3O)[C@@H]2CO1	inactive	inactive	inactive	inactive	–
> 8.28 µg/mL	> 200 µM	–	–	–	–	Cc1cc(O)cc(O)c1C(=O)O[C@H]1[C@@H]2COC(/C=C/C(=O)O)=CC2=CC(=O)[C@@]1(C)O	inactive	inactive	inactive	inactive	–
> 8.28 µg/mL	> 200 µM	–	–	–	–	C/C=C/C1=CC2=CC(=O)[C@@](C)(O)[C@@H](OC(=O)c3c(C)cc(O)cc3O)[C@@H]2CO1	inactive	inactive	inactive	inactive	–
0.26 µg/mL (≈ 0.68 µM)	> 200 µM	–	–	–	–	C/C=C/C1=CC2=CC(=O)[C@@](C)(OC(=O)c3c(C)cc(O)cc3O)C(=O)C2=CO1	inactive	inactive	inactive	inactive	–
0.26 µg/mL (≈ 0.649 µM)	22.9 µM	–	–	–	–	Cc1cc(O)cc(O)c1C(=O)O[C@H]1[C@@H]2COC(/C=C/C=O)=CC2=CC(=O)[C@@]1(C)O	inactive	inactive	inactive	inactive	–
> 8.28 µg/mL	78.6 µM	–	–	–	–	Cc1cc(O)cc(O)c1C(=O)O[C@H]1[C@@H]2COC(/C=C/[C@H](C)O)=CC2=CC(=O)[C@@]1(C)O	inactive	inactive	inactive	inactive	–
